Source: ChEMBL document CHEMBL1154780, “Synthesis of new linear guanidines and macrocyclic amidinourea derivatives endowed with high antifungal activity against Candida spp. and Aspergillus spp” (J Med Chem, 2009)
Converted amounts (≈) assume the structure as drawn.

What was measured:
[1] = test system: Pichia kudriavzevii; assay: Anticandidal activity against Candida krusei 193T after 24 hrs by spectrophotometry; assay type: functional
[2] = test system: Candida parapsilosis; assay: Anticandidal activity against Candida parapsilosis 64E after 24 hrs by spectrophotometry; assay type: functional; conditions: Lodderomyces parapsilosis
[3] = test system: Candida parapsilosis; assay: Anticandidal activity against Candida parapsilosis ATCC 34136 after 24 hrs by spectrophotometry; assay type: functional; conditions: Lodderomyces parapsilosis, ATCC 34136, 24 h
[4] = test system: Candida parapsilosis; assay: Anticandidal activity against Candida parapsilosis 81E after 24 hrs by spectrophotometry; assay type: functional; conditions: Lodderomyces parapsilosis
[5] = test system: Pichia kudriavzevii; assay: Anticandidal activity against Candida krusei ATCC 14243 after 24 hrs by spectrophotometry; assay type: functional; conditions: ATCC 14243, 24 h
[6] = test system: Nakaseomyces glabratus; assay: Anticandidal activity against Candida glabrata 70E after 24 hrs by spectrophotometry; assay type: functional
[7] = test system: Candida albicans; assay: Anticandidal activity against Candida albicans ATCC 60193 after 24 hrs by spectrophotometry; assay type: functional; conditions: ATCC 60193, 24 h
[8] = test system: Candida albicans; assay: Anticandidal activity against Candida albicans 15T after 24 hrs by spectrophotometry; assay type: functional
[9] = test system: Candida tropicalis; assay: Anticandidal activity against Candida tropicalis 86E after 24 hrs by spectrophotometry; assay type: functional
[10] = test system: Candida albicans; assay: Anticandidal activity against Candida albicans 53T after 24 hrs by spectrophotometry; assay type: functional
[11] = test system: Candida albicans; assay: Anticandidal activity against Candida albicans 4T after 24 hrs by spectrophotometry; assay type: functional
[12] = test system: Aspergillus versicolor; assay: Antifungal activity against Aspergillus versicolor isolated from patient skin after 48 hrs by broth microdilution method; assay type: functional
[13] = test system: Aspergillus niger; assay: Antifungal activity against Aspergillus niger isolated from patient sputum after 48 hrs by broth microdilution method; assay type: functional
[14] = test system: Aspergillus fumigatus; assay: Antifungal activity against Aspergillus fumigatus isolated from patient bronchoalveolar lavage fluid after 48 hrs by broth microdilution method; assay type: functional; conditions: Lung
[15] = test system: Aspergillus niger; assay: Antifungal activity against Aspergillus niger isolated from patient nasal swab after 48 hrs by broth microdilution method; assay type: functional
[16] = test system: Aspergillus flavus; assay: Antifungal activity against Aspergillus flavus isolated from patient sputum after 48 hrs by broth microdilution method; assay type: functional
[17] = test system: Aspergillus fumigatus; assay: Antifungal activity against Aspergillus fumigatus isolated from patient sputum after 48 hrs by broth microdilution method; assay type: functional
[18] = Therapeutic index, ratio of drug level reducing 50% viability of human lymphocytes at 25 degC to MIC50 for Candida sp.
[19] = Therapeutic index, ratio of drug level reducing 50% viability of human lymphocytes at 37 degC to MIC50 for Candida sp.
Summary of the method: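 Index is the lymphocyte concentration giving 50% viability at 37 °C divided by MIC50 for each Candida species; lymphocytes were exposed to 0–50 μM.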

[20] = Cytotoxicity against human lymphocytes assessed as cell viability up to 30 uM; assay type: cell-based, Lymphocyte; conditions: read-out: Activity
Summary of the method: (§1)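 Human lymphocytes exposed to compound at concentrations between 0 and 50 μM, at both 25 and 37 °C; read-out is percent cell viability.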

[21] = Cytotoxicity against human lymphocytes at 40 uM; assay type: cell-based; conditions: lymphocyte; summary of the method: as §1
[22] = test system: Aspergillus versicolor; assay: Antifungal activity against Aspergillus versicolor isolated from patient sputum after 48 hrs by broth microdilution method; assay type: functional
[23] = test system: Aspergillus terreus; assay: Antifungal activity against Aspergillus terreus isolated from patient bronchoalveolar lavage fluid after 48 hrs by broth microdilution method; assay type: functional; conditions: Lung
[24] = Cytotoxicity against human lymphocytes at 50 uM; assay type: cell-based; conditions: lymphocyte; summary of the method: as §1

Row | Compound | MIC [1] [µM] | MIC [2] [µM] | MIC [3] [µM] | MIC [4] [µM] | MIC [5] [µM] | MIC [6] [µM] | MIC [7] [µM] | MIC [8] [µM] | MIC [9] [µM] | MIC [10] [µM] | MIC [11] [µM] | MIC [12] [µM] | MIC [13] [µM] | MIC [14] [µM] | MIC [15] [µM] | MIC [16] [µM] | MIC [17] [µM] | MIC [22] [µM] | MIC [23] [µM] | other results
1 | C#CCNC(=N)NCCCCCCCCN1CCCCCCCCNC(=N)NC1=O | 40 (≈ 16.8 µg/mL) | 40 (≈ 16.8 µg/mL) | 40 (≈ 16.8 µg/mL) | 80 (≈ 33.6 µg/mL) | 80 (≈ 33.6 µg/mL) | 80 (≈ 33.6 µg/mL) | 2.5 (≈ 1.05 µg/mL) | 2.5 (≈ 1.05 µg/mL) | 5 (≈ 2.1 µg/mL) | 5 (≈ 2.1 µg/mL) | 80 (≈ 33.6 µg/mL) |  |  |  |  |  |  |  |  | 
2 | C/C=C/CNC(=N)NCCCCCCCCN1CCCCCCCCNC(=N)NC1=O | 5 (≈ 2.18 µg/mL) | 5 (≈ 2.18 µg/mL) | 5 (≈ 2.18 µg/mL) | 5 (≈ 2.18 µg/mL) | 5 (≈ 2.18 µg/mL) | 20 (≈ 8.71 µg/mL) | 2.5 (≈ 1.09 µg/mL) | 1.25 (≈ 0.545 µg/mL) | 1.25 (≈ 0.545 µg/mL) | 2.5 (≈ 1.09 µg/mL) | 1.25 (≈ 0.545 µg/mL) | 4 (≈ 1.74 µg/mL) | 18 (≈ 7.84 µg/mL) | 36 (≈ 15.7 µg/mL) | 18 (≈ 7.84 µg/mL) | 36 (≈ 15.7 µg/mL) | 73 (≈ 31.8 µg/mL) | 18 (≈ 7.84 µg/mL) | 73 (≈ 31.8 µg/mL) | Ratio [18]: 2.4; Ratio [19]: 1.9; viability [20]: 100%; Activity [21]: 78%; Activity [24]: 43%
3 | C[C@@H]1[C@H](O)[C@@H](C)/C=C/C=C/C=C/C=C/C=C/C=C/C=C/[C@H](O[C@@H]2O[C@H](C)[C@@H](O)[C@H](N)[C@@H]2O)C[C@@H]2O[C@](O)(C[C@@H](O)C[C@@H](O)[C@H](O)CC[C@@H](O)C[C@@H](O)CC(=O)O[C@H]1C)C[C@H](O)[C@H]2C(=O)O [AMPHOTERICIN B] |  |  |  |  |  |  |  |  |  |  |  | 0.135 (≈ 0.125 µg/mL) | 0.27 (≈ 0.25 µg/mL) | 0.27 (≈ 0.25 µg/mL) | 0.135 (≈ 0.125 µg/mL) | 2.1 (≈ 1.94 µg/mL) | 0.135 (≈ 0.125 µg/mL) | 0.54 (≈ 0.499 µg/mL) | 1 (≈ 0.924 µg/mL) | 
4 | CC(C)=CCNC(=N)NCCCCCCCCNCCCCCCCCNC(=N)N | 20 (≈ 8.47 µg/mL) | > 80 | > 80 | 40 (≈ 16.9 µg/mL) | 40 (≈ 16.9 µg/mL) | 80 (≈ 33.9 µg/mL) | 80 (≈ 33.9 µg/mL) | 40 (≈ 16.9 µg/mL) | 20 (≈ 8.47 µg/mL) | 80 (≈ 33.9 µg/mL) | 80 (≈ 33.9 µg/mL) |  |  |  |  |  |  |  |  | 
5 | CC(C)=CCNC(=N)NCCCCCCCCN1CCCCCCCCNC(=N)NC1=O | 20 (≈ 8.99 µg/mL) | > 80 | > 80 | 40 (≈ 18 µg/mL) | 10 (≈ 4.5 µg/mL) | 80 (≈ 36 µg/mL) | 40 (≈ 18 µg/mL) | 20 (≈ 8.99 µg/mL) | 20 (≈ 8.99 µg/mL) | 20 (≈ 8.99 µg/mL) | 20 (≈ 8.99 µg/mL) |  |  |  |  |  |  |  |  | 
6 | CCC(C)n1ncn(-c2ccc(N3CCN(c4ccc(OCC5COC(Cn6cncn6)(c6ccc(Cl)cc6Cl)O5)cc4)CC3)cc2)c1=O (stereo not drawn) [ITRACONAZOLE] |  |  |  |  |  |  |  |  |  |  |  | 0.35 (≈ 0.247 µg/mL) | 0.35 (≈ 0.247 µg/mL) | 0.04 (≈ 0.0282 µg/mL) | 0.35 (≈ 0.247 µg/mL) | 0.04 (≈ 0.0282 µg/mL) | 0.35 (≈ 0.247 µg/mL) | 0.02 (≈ 0.0141 µg/mL) | 0.35 (≈ 0.247 µg/mL) | 
